“Also recorded” adds a separate entry of the source. Each block holds one compound with its values, some of them ahead of it.
Key:
[1] = test system: VEGF-stimulated Flk1 phosphorylation; test: Western blot, VEGF-stimulated Flk1 phosphorylation in BAEC; type: cell-based, bovine
[2] = test system: dorsoventral (DV) axis of zebrafish embryos (BMPR-I inhibition); test: Zebrafish embryo dorsalization; type: in vivo; conditions: for Dorsalization (EC100, μM): zebrafish embryos treated from 3-hpf, concentration when 100% of treated embryos are severely dorsalized, at least 20 embryos per condition
[3] = test system: zebrafish embryos; test: Zebrafish embryo nonspecific toxicity; conditions: for Early lethality at 20 μM: administered at 3-hpf
[4] = test system: intersomitic vessel (ISV) formation in Tg(Fli:EGFP)y1 embryos (VEGFR-2 inhibition); test: Zebrafish intersomitic vessel; type: in vivo; conditions: for Effect on ISV formation (words, no concentration given): ISV visualized at 48-hpf
[5] = test system: BMP-responsive C2C12BRA cells (Id1 promoter-firefly luciferase reporter), BMP4; test: BMP-responsive luciferase reporter assay; type: cell-based; conditions: read-out: IC50 in BMP-responsive luciferase reporter assay
[6] = test system: BMP4-induced p38 MAPK phosphorylation; test: Western blot, BMP4-induced p38 MAPK phosphorylation in HEK293 cells; type: cell-based
How it was run: (§1)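 Confluent HEK293 cells were serum-starved, then pretreated with the test compound or DMSO for 30 min. They were then stimulated for 30 min with Activin-A at 40 ng/ml (p-Smad2) or BMP4 at 50 ng/ml (p-p38 MAPK). Cells were lysed with protease and phosphatase inhibitors, and lysates were run on SDS-PAGE and transferred to PVDF. Phospho-proteins were detected by infrared-dye secondary antibodies.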

[7] = molecular target: human VEGF type-II receptor (KDR/Flk-1/VEGFR2) (Homo sapiens, UniProt P35968); test: In vitro kinase assay KDR; type: biochemical
Sequence of human VEGF type-II receptor (KDR/Flk-1/VEGFR2) (P35968 20-1356): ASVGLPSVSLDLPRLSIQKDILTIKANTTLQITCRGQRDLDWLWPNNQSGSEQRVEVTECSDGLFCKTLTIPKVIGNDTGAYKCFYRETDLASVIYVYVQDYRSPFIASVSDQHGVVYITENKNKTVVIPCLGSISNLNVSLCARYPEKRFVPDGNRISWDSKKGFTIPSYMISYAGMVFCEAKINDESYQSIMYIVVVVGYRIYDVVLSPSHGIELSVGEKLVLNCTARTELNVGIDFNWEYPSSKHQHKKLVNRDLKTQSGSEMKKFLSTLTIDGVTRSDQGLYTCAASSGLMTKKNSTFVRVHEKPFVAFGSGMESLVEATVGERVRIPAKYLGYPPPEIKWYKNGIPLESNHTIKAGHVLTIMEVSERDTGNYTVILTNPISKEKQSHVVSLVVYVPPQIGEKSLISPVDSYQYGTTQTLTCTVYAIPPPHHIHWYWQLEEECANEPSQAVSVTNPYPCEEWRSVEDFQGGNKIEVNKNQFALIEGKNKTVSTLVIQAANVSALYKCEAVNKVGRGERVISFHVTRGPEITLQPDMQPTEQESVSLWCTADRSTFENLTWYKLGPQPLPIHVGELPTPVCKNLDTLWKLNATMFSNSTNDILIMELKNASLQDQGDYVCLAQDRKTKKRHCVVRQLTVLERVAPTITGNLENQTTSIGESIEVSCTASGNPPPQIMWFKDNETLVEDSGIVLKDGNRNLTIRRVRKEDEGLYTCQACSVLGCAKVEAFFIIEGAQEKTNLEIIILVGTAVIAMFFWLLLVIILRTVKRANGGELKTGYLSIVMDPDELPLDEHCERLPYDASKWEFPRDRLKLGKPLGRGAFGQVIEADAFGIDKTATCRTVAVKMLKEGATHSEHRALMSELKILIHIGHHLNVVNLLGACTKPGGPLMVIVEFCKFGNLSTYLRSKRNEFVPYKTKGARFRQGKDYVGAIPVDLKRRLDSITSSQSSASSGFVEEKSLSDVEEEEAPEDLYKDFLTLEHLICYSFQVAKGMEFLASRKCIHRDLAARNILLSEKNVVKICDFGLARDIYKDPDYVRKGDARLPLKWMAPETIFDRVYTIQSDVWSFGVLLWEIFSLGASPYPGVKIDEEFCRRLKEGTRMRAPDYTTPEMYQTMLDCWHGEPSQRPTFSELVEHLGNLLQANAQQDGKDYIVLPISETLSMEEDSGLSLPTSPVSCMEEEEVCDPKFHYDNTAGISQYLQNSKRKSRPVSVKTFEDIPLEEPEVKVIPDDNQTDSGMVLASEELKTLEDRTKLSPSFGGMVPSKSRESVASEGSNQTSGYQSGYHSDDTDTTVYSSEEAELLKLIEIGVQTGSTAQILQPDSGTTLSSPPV

[8] = molecular target: human platelet-derived growth factor receptor-β (PDGFRβ) (Homo sapiens, UniProt P09619); test: In vitro kinase assay PDGFRβ; type: biochemical; conditions: purified human enzyme, 10 μM ATP
Sequence of human platelet-derived growth factor receptor-β (PDGFRβ) (P09619 33-1106): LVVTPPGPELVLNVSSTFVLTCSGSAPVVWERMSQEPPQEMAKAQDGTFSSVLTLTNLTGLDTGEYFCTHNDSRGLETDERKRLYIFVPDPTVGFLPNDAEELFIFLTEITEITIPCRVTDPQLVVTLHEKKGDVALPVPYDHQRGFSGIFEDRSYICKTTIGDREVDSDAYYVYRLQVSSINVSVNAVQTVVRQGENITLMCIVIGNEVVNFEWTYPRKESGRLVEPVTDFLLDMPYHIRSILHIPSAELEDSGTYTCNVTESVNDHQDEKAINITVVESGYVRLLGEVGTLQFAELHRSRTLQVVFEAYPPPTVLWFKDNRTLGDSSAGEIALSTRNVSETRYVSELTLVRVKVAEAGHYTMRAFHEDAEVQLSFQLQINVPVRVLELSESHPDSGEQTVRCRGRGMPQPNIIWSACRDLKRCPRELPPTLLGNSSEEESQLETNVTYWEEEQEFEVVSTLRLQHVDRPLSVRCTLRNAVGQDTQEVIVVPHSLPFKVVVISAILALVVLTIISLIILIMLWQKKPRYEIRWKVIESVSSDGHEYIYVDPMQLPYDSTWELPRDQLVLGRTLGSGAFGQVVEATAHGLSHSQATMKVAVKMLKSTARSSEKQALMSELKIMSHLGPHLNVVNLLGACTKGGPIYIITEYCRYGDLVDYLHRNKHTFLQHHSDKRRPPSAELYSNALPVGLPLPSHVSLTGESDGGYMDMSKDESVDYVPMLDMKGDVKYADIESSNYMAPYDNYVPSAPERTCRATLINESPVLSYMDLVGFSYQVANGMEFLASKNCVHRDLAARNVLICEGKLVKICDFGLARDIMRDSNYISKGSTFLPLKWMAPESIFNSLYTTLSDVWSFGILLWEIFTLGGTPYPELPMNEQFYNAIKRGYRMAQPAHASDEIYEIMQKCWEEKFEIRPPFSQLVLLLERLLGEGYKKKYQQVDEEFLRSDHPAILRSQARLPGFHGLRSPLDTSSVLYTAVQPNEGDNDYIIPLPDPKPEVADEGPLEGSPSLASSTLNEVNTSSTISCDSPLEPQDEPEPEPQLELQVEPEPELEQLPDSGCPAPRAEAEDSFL

[9] = test system: Activin A-induced Smad2 phosphorylation; test: Western blot, Activin A-induced Smad2 phosphorylation in HEK293 cells; type: cell-based; conditions: Activin-A 40 ng/ml
How it was run: as §1

[10] = molecular target: human AMP-activated protein kinase (AMPK/A1/B1/G1) (Homo sapiens, UniProt Q13131); test: In vitro kinase assay AMPK; type: biochemical; conditions: purified human enzyme, 10 μM ATP
Sequence of human AMP-activated protein kinase (AMPK/A1/B1/G1) (Q13131 whole entry): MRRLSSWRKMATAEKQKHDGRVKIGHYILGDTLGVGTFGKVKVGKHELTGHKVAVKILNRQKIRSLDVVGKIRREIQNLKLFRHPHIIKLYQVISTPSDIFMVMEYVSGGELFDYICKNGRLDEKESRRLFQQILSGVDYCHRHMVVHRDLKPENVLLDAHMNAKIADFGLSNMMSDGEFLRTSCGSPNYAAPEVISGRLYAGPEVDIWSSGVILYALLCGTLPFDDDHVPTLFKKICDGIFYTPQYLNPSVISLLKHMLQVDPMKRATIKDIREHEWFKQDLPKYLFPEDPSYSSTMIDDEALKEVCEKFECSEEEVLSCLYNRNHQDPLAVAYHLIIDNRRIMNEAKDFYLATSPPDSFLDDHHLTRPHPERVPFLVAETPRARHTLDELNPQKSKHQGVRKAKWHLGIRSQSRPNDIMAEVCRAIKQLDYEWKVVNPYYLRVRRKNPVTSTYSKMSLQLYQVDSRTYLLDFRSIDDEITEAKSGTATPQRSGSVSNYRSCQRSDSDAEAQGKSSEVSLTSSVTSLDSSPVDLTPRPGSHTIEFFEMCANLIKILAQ
Sequence of human AMP-activated protein kinase (AMPK/A1/B1/G1) (Q9Y478 whole entry partner): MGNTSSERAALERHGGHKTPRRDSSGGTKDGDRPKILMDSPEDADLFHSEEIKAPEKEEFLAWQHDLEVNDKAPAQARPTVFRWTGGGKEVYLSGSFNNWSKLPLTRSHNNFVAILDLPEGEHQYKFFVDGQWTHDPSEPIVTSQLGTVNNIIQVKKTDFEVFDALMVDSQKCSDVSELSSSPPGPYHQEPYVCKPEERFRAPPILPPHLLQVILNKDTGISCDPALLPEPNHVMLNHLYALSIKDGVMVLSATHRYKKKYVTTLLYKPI
Sequence of human AMP-activated protein kinase (AMPK/A1/B1/G1) (P54619 whole entry partner): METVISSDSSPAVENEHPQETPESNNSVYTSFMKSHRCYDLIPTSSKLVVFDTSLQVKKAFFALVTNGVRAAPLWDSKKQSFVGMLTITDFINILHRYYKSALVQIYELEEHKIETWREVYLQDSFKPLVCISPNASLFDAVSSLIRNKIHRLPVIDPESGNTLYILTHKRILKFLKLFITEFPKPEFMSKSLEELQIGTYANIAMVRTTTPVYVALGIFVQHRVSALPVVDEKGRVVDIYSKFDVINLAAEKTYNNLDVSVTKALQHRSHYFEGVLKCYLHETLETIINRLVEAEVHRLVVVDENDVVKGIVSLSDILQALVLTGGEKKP

[11] = molecular target: caALK3 (Homo sapiens, UniProt P36894, Q233D); test: BMP reporter subtype analysis, caALK3; type: cell-based
Sequence of caALK3 (P36894 24-532 Q233D): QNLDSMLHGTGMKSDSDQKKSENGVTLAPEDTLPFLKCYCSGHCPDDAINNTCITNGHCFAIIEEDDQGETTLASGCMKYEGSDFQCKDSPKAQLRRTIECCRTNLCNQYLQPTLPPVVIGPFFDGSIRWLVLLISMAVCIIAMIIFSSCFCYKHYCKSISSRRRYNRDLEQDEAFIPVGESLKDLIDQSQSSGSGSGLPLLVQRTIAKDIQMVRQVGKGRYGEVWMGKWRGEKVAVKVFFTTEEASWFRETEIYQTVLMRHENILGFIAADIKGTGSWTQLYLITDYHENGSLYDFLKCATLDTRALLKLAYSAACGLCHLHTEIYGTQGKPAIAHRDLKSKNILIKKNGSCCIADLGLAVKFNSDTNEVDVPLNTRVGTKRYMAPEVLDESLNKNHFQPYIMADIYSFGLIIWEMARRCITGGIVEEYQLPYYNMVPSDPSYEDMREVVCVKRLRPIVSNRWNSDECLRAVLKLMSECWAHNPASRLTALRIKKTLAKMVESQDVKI

[12] = test system: caALK6; test: BMP reporter subtype analysis, caALK6; type: cell-based; conditions: C2C12BRA cells transfected with constitutively active ALK6
[13] = test system: BMP4-induced Smad 1/5/8 phosphorylation; test: Western blot, BMP4-induced Smad1/5/8 phosphorylation in HEK293 cells; type: cell-based; conditions: BMP4 50 ng/ml
[14] = molecular target: T1, human TGFβ type-I receptor activin receptor-like kinase 5 (Alk5/TGFβR1) (Homo sapiens, UniProt P36897); test: In vitro kinase assay ALK5; type: biochemical; conditions: purified human enzyme, 10 μM ATP
T1 sequence (P36897 34-503): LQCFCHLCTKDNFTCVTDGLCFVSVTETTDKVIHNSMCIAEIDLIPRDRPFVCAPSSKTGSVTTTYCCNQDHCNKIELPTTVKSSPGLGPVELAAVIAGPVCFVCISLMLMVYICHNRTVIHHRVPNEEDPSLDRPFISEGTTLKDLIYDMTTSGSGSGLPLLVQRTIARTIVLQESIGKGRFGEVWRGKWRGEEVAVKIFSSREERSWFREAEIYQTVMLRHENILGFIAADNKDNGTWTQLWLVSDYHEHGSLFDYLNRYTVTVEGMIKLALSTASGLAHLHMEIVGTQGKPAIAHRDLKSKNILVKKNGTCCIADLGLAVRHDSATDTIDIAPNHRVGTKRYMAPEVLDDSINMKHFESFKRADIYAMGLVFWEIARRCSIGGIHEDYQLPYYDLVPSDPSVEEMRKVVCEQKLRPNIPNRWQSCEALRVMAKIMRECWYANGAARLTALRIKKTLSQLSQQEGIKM

[15] = test system: VEGF-induced phosphorylation of AKT; test: Western blot, VEGF-stimulated Akt phosphorylation in BAEC; type: cell-based, bovine
How it was run: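 Bovine aortic endothelial cells were grown in DMEM with 10% FBS on 0.2% gelatin-coated dishes. Confluent cells were serum-starved for 18–24 hrs, treated with the test compound or DMSO for 30 min, then stimulated for 8 min with 50 ng/ml VEGF165. Lysates, prepared with protease and phosphatase inhibitors, were immunoblotted for p-AKT and total AKT with infrared-dye detection.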

[16] = test system: human umbilical vein endothelial cells (HUVEC); test: Endothelial tubule formation; type: cell-based; conditions: 15hr incubation
How it was run: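 HUVECs were maintained in EGM-2 on 0.2% gelatin-coated dishes. 1.5 ×10^4 cells were plated on wells pre-coated with extracellular matrix gel and treated with the test compound or DMSO. After 15 hr incubation, tubular network formation was examined by inverted light microscopy.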

SMILES: c1cc(-c2cnn3cc(-c4ccc(OCCN5CCCCC5)cc4)cnc23)ccn1 [DM, dorsomorphin, reference compound]
- Effect on VEGF-stimulated Flk1 phosphorylation ([1]; 50ng/ml VEGF165): suppressed VEGF-dependent Flk1 phosphorylation in a dose-dependent manner
- Effect on VEGF-stimulated Flk1 phosphorylation ([1]; 50ng/ml VEGF165, listed as dorsomorphin): inhibited the VEGF-stimulated Flk1 phosphorylation in a dose-dependent manner
- Dorsalization at 2 μM ([2]; 2 μM, administered at 3-hpf): dorsalized zebrafish embryos
- Early lethality at 20 μM [3]: substantial early lethality
- Effect on ISV formation at 10 μM ([4]; administered at 12-hpf): blocked intersomitic vessel (ISV) formation
- Effect on ISV formation at 10 μM ([4]; administered at 12-hpf, listed as dorsomorphin): completely inhibited ISV formation

- IC50 [5]: ~100 nM
- IC50 [7]: > 30000 nM
- IC50 KDR (VEGFR2) ([7]; purified human enzyme, 10 μM ATP): without any detectable inhibition
- IC50 PDGFRβ [8]: without any detectable inhibition
- IC50 AMPK [10]: without any detectable inhibition
- IC50 [11]: < 500 nM
- IC50 ALK5 (TGFβR-I) [14]: without any detectable inhibition
SMILES: CC(C)Oc1ccc(-c2cnc3c(-c4ccnc5ccccc45)cnn3c2)cc1 [DMH1, 4-(6-(4-isopropoxyphenyl)pyrazolo[1,5-a]pyrimidin-3-yl)quinoline]
- Effect on BMP4-induced p38 MAPK phosphorylation [6]: no effect
- Effect on VEGF-stimulated Flk1 phosphorylation ([1]; 50ng/ml VEGF165): no effect on VEGF-induced Flk1 phosphorylation
- Effect on Activin A-induced Smad2 phosphorylation [9]: no effect
- Dorsalization at 0.2 μM ([2]; 0.2 μM, treated from 3-hpf): caused severe dorsalization
- Effect on signaling by caALK6 [12]: negligible effect on signaling by caALK6
- Effect on BMP-induced Smad1/5/8 activation [13]: selectively inhibited the BMP-induced Smad1/5/8 activation; also recorded: blocked BMP4-induced Smad 1/5/8 phosphorylation
- Effect on ISV formation at 100 μM ([4]; 100 μM, treated from 12-hpf): no effect on ISV formation
- Effect on ISV formation (words, no concentration given) ([4]; administered at 12-hpf): did not have any detectible effect on ISV formation

SMILES: c1ccc2c(-c3cnn4cc(-c5ccc(OCCN6CCOCC6)cc5)cnc34)ccnc2c1 [DMH2, 4-(2-(4-(3-(quinolin-4-yl)pyrazolo[1,5-a]pyrimidin-6-yl)phenoxy)ethyl)morpholine]
- IC50 [5]: ~20 nM
- Dorsalization (EC100, μM) [2]: ~0.1 µM
- Nonspecific developmental effects ([3]; at higher concentrations): caused nonspecific developmental effects at higher concentrations
- Effect on ISV formation (words, no concentration given) ([4]; administered at 12-hpf): did not have any detectible effect on ISV formation

SMILES: CN(C)CCCOc1ccc(-c2cnc3c(-c4ccnc5ccccc45)cnn3c2)cc1 [DMH3, N,N-dimethyl-3-(4-(3-(quinolin-4-yl)pyrazolo[1,5-a]pyrimidin-6-yl)phenoxy)propan-1-amine]
- IC50 [5]: ~7 nM
- Dorsalization (EC100, μM) [2]: ~1 µM
- Effect on ISV formation (words, no concentration given) ([4]; administered at 12-hpf): did not have any detectible effect on ISV formation

SMILES: c1ccc(-c2cnn3cc(-c4ccc(OCCN5CCOCC5)cc4)cnc23)cc1 [DMH4, 4-(2-(4-(3-phenylpyrazolo[1,5-a]pyrimidin-6-yl)phenoxy)ethyl)morpholine]
- Effect on VEGF-stimulated Akt phosphorylation [15]: effectively blocked VEGF-stimulated phosphorylation; also recorded: blocked VEGF-induced phosphorylation
- Effect on VEGF-stimulated Flk1 phosphorylation ([1]; 50ng/ml VEGF165): effectively blocked VEGF-stimulated phosphorylation; also recorded: blocked VEGF-induced phosphorylation
- Effect on tubular network formation at 1 μM [16]: effectively blocked angiogenesis; also recorded: blocked VEGF-induced tubular network formation
- Effect on dorsoventral axis at 50 μM ([2]; 50 μM, treated from 3-hpf): no effect on dorsoventral axis
- Effect on DV axis (words, no concentration given) ([2]; administered at 3-hpf): no discernable effect on DV axis
- Dorsalization (EC100, μM) [2]: No (>50) μM
- Effect on ISV and SIV formation at 1 μM ([4]; 1 μM): disrupted both ISV and SIV formation
- Effect on ISV formation (words, no concentration given) ([4]; administered at 12-hpf): caused significant defects in the ISV and the subintestinal vessel (SIV)

SMILES: c1ccc2c(-c3cnn4cc(-c5ccc(N6CCNCC6)cc5)cnc34)ccnc2c1 [LDN-193189, reference compound]
- Dorsalization (EC100, μM) [2]: 3 µM
- Early lethality at 20 μM [3]: substantial early lethality
- Effect on ISV formation at 20 μM ([4]; 20 μM, administered at 12-hpf): significantly inhibited ISV formation
